One test relates to A549. Kind of test: Cytotoxicity against human A549 cells after 72 hrs by MTT assay. It is filed as functional, cell-based. The conditions noted are these: A549, 72 h. Summed up: (§1)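 Cells kept in RPMI-1640 with 10% FBS, 2 mM glutamine, penicillin/streptomycin, at 37 °C under 5% CO2. Seeded at 10^5 cells/well (adherent) or 0.5×10^5 cells/well (suspension). After 24 h, compounds in DMSO (0.09–25 μg/mL) added for 72 h; doxorubicin positive control. Medium then replaced with 0.5 mg/mL MTT for 3 h, formazan dissolved in DMSO, absorbance read at 595 nm as % of control; IC50 derived.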
Background: Tetrazolium dyes change colour on reduction, which living cells bring about.

For the next test, the system named is OVCAR-8. Kind of test: Cytotoxicity against human OVCAR8 cells after 72 hrs by MTT assay. The settings on record: OVCAR-8, 72 h. It is filed as functional, cell-based. Summed up: as §1
The test system of a further test is SF-295. Kind of test: Cytotoxicity against human SF295 cells after 72 hrs by MTT assay. It is filed as functional, cell-based. The conditions noted are these: SF-295, 72 h. Summed up: as §1
The next test relates to HL-60. Kind of test: Cytotoxicity against human HL60 cells after 72 hrs by MTT assay. The format is functional, cell-based. The conditions noted are these: HL-60, 72 h. Summed up:
as §1

The next test relates to MDA-MB-435. Kind of test: Cytotoxicity against human MDA-MB-435 cells after 72 hrs by MTT assay. The format is functional, cell-based. The conditions noted are these: MDA-MB-435, 72 h. A digest of the protocol: as §1
Another test has as its system A704. Kind of test: Cytotoxicity against human A704 cells after 72 hrs by MTT assay. It is filed as functional, cell-based. The conditions noted are these: A704, 72 h. A digest of the protocol:
as §1

The subject of the next test is PC-3. Kind of test: Cytotoxicity against human PC3 cells after 72 hrs by MTT assay. It is filed as functional, cell-based. The settings on record: PC-3, 72 h. Summed up:
as §1

For a further test, the system named is HCT-8. Kind of test: Cytotoxicity against human HCT8 cells after 72 hrs by MTT assay. It is filed as functional, cell-based. The settings on record: HCT-8, 72 h. Summed up:
as §1

The test system of a further test is UACC-257. Kind of test: Cytotoxicity against human UACC257 cells after 72 hrs by MTT assay. It is filed as functional, cell-based. The conditions noted are these: UACC-257, 72 h. Summed up: as §1
For the next test, the system named is PBMC. Kind of test: Cytotoxicity against human PBMC cells after 72 hrs by alamar blue assay. The format is cell-based. A digest of the protocol: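 PBMC came from heparinized blood of healthy non-smoking donors and were isolated by Ficoll-Hypaque density gradient. Cultured in RPMI-1640 with 20% FBS, glutamine and antibiotics, with 2% phytohemagglutinin. Plated at 3×10^5 cells/well; after 24 h, compounds in DMSO (0.09–25 μg/mL) added for 72 h; doxorubicin positive control. Resazurin added 24 h before end; absorbance read at 570 and 595 nm as % of control.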
(Alamar Blue is a resazurin reagent that responds to reducing activity.)

The text below walks through data of ChEMBL document CHEMBL1153609, “Synthesis and cytotoxic activity of alpha-santonin derivatives” (Eur J Med Chem, 2009).

A word on the IC50: it is the concentration that inhibits the measured activity by half. Read a high IC50 as a need for much substance. As to `CC1=C2[C@H]3OC(=O)[C@@H](C)[C@@H]3CC[C@@](C)(O)[C@@H]2CC1=O`, the IC50 in the test on A549, in the test with OVCAR-8, in the test with SF-295, with HL-60, in the test on MDA-MB-435 and in the test with A704 was more than 100 µM throughout. Moreover, the IC50 in the test on PC-3, with HCT-8 and in the test on UACC-257 was more than 100 µM throughout.

On to `CC1=C2[C@H]3OC(=O)[C@](C)([Se]c4ccccc4)[C@@H]3CC[C@@]2(C)C=CC1=O`, for which the IC50 in the test with A549, in the test on OVCAR-8, with SF-295, with HL-60, in the test with MDA-MB-435 and in the test with A704 was more than 100 µM in each case. Besides, the half-maximal inhibitory concentration (IC50) with PC-3, with HCT-8 and in the test with UACC-257 was more than 100 µM in each case.

Take `CC(=O)O[C@]1(C)CC[C@H]2[C@H](C)C(=O)O[C@@H]2C2=C(C)C(=O)C[C@H]21`: the IC50 with A549, with OVCAR-8, with SF-295, in the test on HL-60, in the test on MDA-MB-435 and in the test on A704 was more than 100 µM throughout. Further, the concentration for half-maximal inhibition (IC50) in the test on PC-3, with HCT-8 and in the test on UACC-257 was more than 100 µM in each case.

For `C=C1C(=O)O[C@@H]2C3=C(C)C(=O)C=C[C@]3(C)CC[C@@H]12`, the IC50 in the test with A549 was found to be 13.4 µM; with OVCAR-8 it was 6.94 µM; in the test with SF-295 it was 2.7 µM; in the test with HL-60 it was 1.14 µM; with MDA-MB-435, 6.74 µM; in the test on PBMC it was 3.23 µM. Further, the IC50 was determined as 10.1 µM with A704, 13 µM in the test with PC-3, 2.92 µM in the test on HCT-8 and 6.05 µM with UACC-257.

Take `C=C1C(=O)O[C@@H]2C3=C(C)C(=O)C[C@H]3[C@](C)(OC(C)=O)CC[C@@H]12`: the IC50 in the test with A549 amounted to 10.2 µM; in the test on OVCAR-8, 8.67 µM; with SF-295, 3.06 µM; in the test with HL-60, 1.6 µM; with MDA-MB-435, 8.84 µM; in the test with PBMC it was 13.5 µM. Besides, the IC50 in the test on A704 was 9.24 µM; in the test with PC-3, 14.4 µM; with HCT-8, 0.36 µM; in the test on UACC-257 it was 7.76 µM.

`CC1=C2[C@H]3OC(=O)[C@@H](C)[C@@H]3CC[C@@](C)(O)[C@@H]2C[C@@H]1O`: the concentration for half-maximal inhibition (IC50) in the test with A549, in the test with OVCAR-8, in the test on SF-295, in the test on HL-60, in the test with MDA-MB-435 and with A704 was more than 100 µM each time. In addition, the IC50 in the test with PC-3, with HCT-8 and with UACC-257 was more than 100 µM each time.

For `CC(=O)O[C@]1(C)CC[C@H]2[C@H](C)C(=O)O[C@@H]2C2=C(C)[C@@H](O)C[C@H]21`, the 50% inhibitory concentration (IC50) in the test on A549, in the test with OVCAR-8, in the test on SF-295, in the test with HL-60, with MDA-MB-435 and in the test on A704 was more than 100 µM throughout. Further, the IC50 with PC-3, in the test with HCT-8 and with UACC-257 was more than 100 µM in each case.

Regarding `C=C1C(=O)O[C@H]2[C@H]1CC[C@]1(C)C3(C)C(=O)C=CC231` (some centres not stated), the IC50 in the test on A549 came out at 14.5 µM; with OVCAR-8 it was 3.88 µM; in the test with SF-295, 2.15 µM; in the test on HL-60, 2.3 µM; with MDA-MB-435, 4.57 µM; in the test with PBMC, 13.4 µM. Moreover, the 50% inhibitory concentration (IC50) with A704 came out at 3.61 µM; in the test with PC-3 it was 5.07 µM; in the test on HCT-8 it was 1.96 µM; in the test with UACC-257, 4.87 µM.

As for `COc1cccc2c1C(=O)c1c(O)c3c(c(O)c1C2=O)C[C@@](O)(C(=O)CO)C[C@@H]3O[C@H]1C[C@H](N)[C@H](O)[C@H](C)O1` [DOXORUBICIN], the IC50 was 0.72 µM with A549; 0.51 µM with OVCAR-8; 0.48 µM with SF-295; 0.04 µM in the test with HL-60; 0.96 µM in the test on MDA-MB-435; 1.77 µM in the test on PBMC. Also, the IC50 with A704 is 2 µM; with PC-3 it was 1.32 µM; in the test on HCT-8 it was 0.02 µM; in the test on UACC-257 it was 0.6 µM.

With `CC(C)=C1CC[C@H]2[C@H](C)C(=O)O[C@@H]2/C1=C\CC(=O)O` [ISOFOTOSANTONIC ACID], the IC50 in the test with A549, with OVCAR-8, in the test with SF-295, with HL-60, with MDA-MB-435 and in the test with A704 was more than 100 µM each time. Also, the IC50 with PC-3, in the test with HCT-8 and with UACC-257 was more than 100 µM each time.

For `C[C@@H]1C(=O)O[C@H]2[C@H]1CC[C@]1(C)C3(C)C(=O)C=CC231` (some centres not stated) [LUMISANTONIN], the IC50 in the test on A549 was found to be 69.4 µM; with OVCAR-8 it was 49.8 µM; with SF-295, 68.8 µM; in the test with HL-60, 80.2 µM; with MDA-MB-435 it was 91.5 µM; with A704 it was 85.4 µM. In addition, the IC50 was 66.5 µM in the test with PC-3, 59.2 µM in the test on HCT-8 and more than 100 µM in the test on UACC-257.

As to `CC1=C2[C@H]3OC(=O)[C@@H](C)[C@@H]3CC[C@@]2(C)C=CC1=O` [SANTONIN], the IC50 with A549, in the test with OVCAR-8, with SF-295, with HL-60, with MDA-MB-435 and in the test with A704 was more than 100 µM in each case. Further, the half-maximal inhibitory concentration (IC50) in the test with PC-3, in the test with HCT-8 and in the test on UACC-257 was more than 100 µM each time.
